Assay results published in ChEMBL document CHEMBL3351269, “Phenylimidazoles as potent and selective inhibitors of coagulation factor XIa with in vivo antithrombotic activity” (J Med Chem, 2014).

What was measured:
Coagulation factor XI [1] = biological target: T1, Coagulation factor XI (Homo sapiens, UniProt P03951); experiment: Inhibition of human coagulation factor 11a using p-nitroaniline as substrate assessed as substrate hydrolysis by spectrophotometrically
Outline: (§1)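 Purified human enzymes; reaction started by adding enzyme to substrate with or without inhibitor, excess substrate and inhibitor over enzyme, 1% DMSO, room temperature, 10–120 min. pNA read at 405 nm. FXIa, FXIIa and chymotrypsin in HEPES pH 7.4 with NaCl, KCl and PEG; FXa and kallikrein in phosphate pH 7.5; FVIIa in HEPES with CaCl2. IC50 from duplicates over 8–11 concentrations, converted to Ki assuming competitive inhibition.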

Coagulation factor VII = biological target: T2, Coagulation factor VII (Homo sapiens, UniProt P08709); experiment: Inhibition of human coagulation factor 7a using H-(D)-Ile-Pro-Arg-pNA as substrate by spectrophotometric analysis; outline: as §1
T2 sequence (P08709 whole entry): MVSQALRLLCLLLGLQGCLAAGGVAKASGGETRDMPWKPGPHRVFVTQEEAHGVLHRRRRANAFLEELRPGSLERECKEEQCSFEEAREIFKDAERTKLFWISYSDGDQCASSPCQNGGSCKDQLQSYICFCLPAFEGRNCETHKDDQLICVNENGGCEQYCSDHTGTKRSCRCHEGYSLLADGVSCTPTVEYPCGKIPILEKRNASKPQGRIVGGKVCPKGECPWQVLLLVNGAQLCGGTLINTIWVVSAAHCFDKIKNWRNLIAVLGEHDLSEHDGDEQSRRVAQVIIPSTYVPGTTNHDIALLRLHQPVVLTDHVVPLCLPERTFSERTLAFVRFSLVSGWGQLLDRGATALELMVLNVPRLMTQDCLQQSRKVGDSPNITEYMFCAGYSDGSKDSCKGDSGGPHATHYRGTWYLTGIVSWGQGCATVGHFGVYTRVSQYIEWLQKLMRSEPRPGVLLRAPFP

Prothrombin = Prothrombin (Homo sapiens, UniProt P00734); experiment: Inhibition of human coagulation thrombin using pyro-Glu-Pro-Argp-NA as substrate by spectrophotometric analysis
Outline: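 Purified enzymes (α-thrombin; trypsin) in 100 mM sodium phosphate pH 7.5, 200 mM NaCl, 0.5% PEG 8000, 1% DMSO final, room temperature. Enzyme added last to substrate ± inhibitor, with substrate and inhibitor in excess. pNA release read at 405 nm over 10−120 min. IC50 from duplicate runs over 8−11 concentrations, then converted to Ki assuming competitive inhibition, using Km.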

Plasma = experiment: Anticoagulant activity in healthy human plasma assessed as prothrombin time by PT assay; assay type: functional
Outline: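 Citrated healthy-volunteer plasma spiked with inhibitor (10 mM DMSO stock diluted in plasma, up to seven concentrations). PT with Thromboplastin C-Plus: plasma warmed 3 min at 37 °C before reagent was added. Duplicates, as mean ratio to baseline control. Concentration that doubles clotting time by linear interpolation, as total plasma concentration.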

Coagulation factor XI [2] = biological target: T1, Coagulation factor XI; experiment: Inhibition of human coagulation factor 11a using p-nitroaniline as substrate assessed as substrate hydrolysis at 37 degC by spectrophotometrically
Outline: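 Purified human FXIa in 50 mM HEPES pH 7.4, 145 mM NaCl, 5 mM KCl, 0.1% PEG 8000, run at 37 °C, 1% DMSO final. Enzyme added last to substrate ± inhibitor, with substrate and inhibitor in excess. pNA release read at 405 nm. IC50 from duplicate 8–11-point series, converted to Ki assuming competitive inhibition, Ki = IC50/(1+[S]/Km).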

[3] = Inhibition of rabbit coagulation factor 11a using p-nitroaniline as substrate assessed as substrate hydrolysis at 37 degC by spectrophotometrically; parameters: species or system Oryctolagus cuniculus
Outline: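 Rabbit FXIa, chromogenic pNA-release read at 405 nm, run at 37 °C. IC50 from duplicate determinations over 8–11 concentrations, converted to Ki by Ki = IC50/(1+[S]/Km), assuming competitive inhibition.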

Coagulation factor X = biological target: T3, Coagulation factor X (Oryctolagus cuniculus, UniProt O19045); experiment: Inhibition of rabbit coagulation factor 10a using N-benzoyl-Ile-Glu-(OH, OMe)-Gly-Arg-pNA as substrate by spectrophotometric analysis
T3 sequence (O19045 whole entry): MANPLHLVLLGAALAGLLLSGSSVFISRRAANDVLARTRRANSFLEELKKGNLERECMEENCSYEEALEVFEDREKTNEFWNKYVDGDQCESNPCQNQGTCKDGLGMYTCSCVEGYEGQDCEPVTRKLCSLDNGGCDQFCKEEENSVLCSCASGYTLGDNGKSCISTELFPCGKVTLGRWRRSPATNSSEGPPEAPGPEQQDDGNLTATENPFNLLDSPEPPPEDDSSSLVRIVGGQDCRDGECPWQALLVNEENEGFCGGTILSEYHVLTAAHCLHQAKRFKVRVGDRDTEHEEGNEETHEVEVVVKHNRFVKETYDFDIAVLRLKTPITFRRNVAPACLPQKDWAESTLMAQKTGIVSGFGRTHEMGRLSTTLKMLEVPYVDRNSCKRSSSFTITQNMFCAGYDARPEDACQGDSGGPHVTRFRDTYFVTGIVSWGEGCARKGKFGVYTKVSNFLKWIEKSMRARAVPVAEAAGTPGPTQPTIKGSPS

[4] = Half life in rabbit plasma at 0.5 mg/kg, iv; assay type: ADME, organism-based, Oryctolagus cuniculus; parameters: dose 0.5 mg/kg, route intravenous
Outline: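 Single iv dose of 0.5 mg/kg in rabbits; concentrations measured in rabbit plasma.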

[5] = Plasma protein binding in rabbit at 0.5 mg/kg, iv; assay type: ADME, organism-based, Oryctolagus cuniculus; parameters: dose 0.5 mg/kg, route intravenous; settings: read-out: PPB (converted)

T1 sequence (P03951 19-387 limits assumed): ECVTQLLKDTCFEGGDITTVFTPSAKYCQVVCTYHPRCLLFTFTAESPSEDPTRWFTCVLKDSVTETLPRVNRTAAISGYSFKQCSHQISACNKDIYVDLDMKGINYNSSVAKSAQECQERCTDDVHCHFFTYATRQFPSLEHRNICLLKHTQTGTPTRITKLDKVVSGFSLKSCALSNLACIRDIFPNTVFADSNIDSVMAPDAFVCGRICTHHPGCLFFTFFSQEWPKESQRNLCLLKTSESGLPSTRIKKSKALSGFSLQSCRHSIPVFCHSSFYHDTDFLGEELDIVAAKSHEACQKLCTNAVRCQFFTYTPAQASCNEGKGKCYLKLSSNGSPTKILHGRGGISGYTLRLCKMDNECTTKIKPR
T1 sequence (P03951 388-625 limits assumed): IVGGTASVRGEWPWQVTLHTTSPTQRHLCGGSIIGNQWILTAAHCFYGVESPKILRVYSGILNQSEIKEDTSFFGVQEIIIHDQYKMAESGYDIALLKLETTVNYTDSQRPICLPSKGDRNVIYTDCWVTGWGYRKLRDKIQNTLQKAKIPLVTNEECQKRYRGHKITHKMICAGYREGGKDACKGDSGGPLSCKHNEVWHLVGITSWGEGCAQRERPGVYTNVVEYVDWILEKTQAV

Ki (Coagulation factor XI [1]): 0.3 nM
Ki (Coagulation factor VII): 4220 nM
Ki (Prothrombin): > 12600 nM
Ki (Coagulation factor XI [2]): 0.8 nM
Ki [3]: 1.2 nM
Ki (Coagulation factor X): > 10000 nM
half-life [4]: 1 h
fraction unbound [5]: 0.15
Structure (SMILES): NC[C@H]1CC[C@H](C(=O)N[C@@H](Cc2ccccc2)c2nc(-c3ccc4c(N)n[nH]c4c3)c(Cl)[nH]2)CC1.O=C(O)C(F)(F)F
2PT (Plasma): >40 µM
